pEC50, pKi: −log10 of the molar value. The source made the active and inactive calls. The rule behind the calls is not given here.
Legend:
[1] = species: Mus musculus; experiment: Hypothermia in mouse; type: functional
How it was run: (§1)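 Rectal temperature in mice measured by thermistor probe inserted 24 mm, read just before and at several times after sc injection (saline vehicle). Readout is the before-after difference for each mouse; ambient temperature 21-24 °C.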

[2] = test system: Mus musculus; experiment: Antinociceptive activity in mouse by hot plate assay at 10 mg/kg, sc after 5 mins; type: functional; details: route subcutaneous
How it was run: (§2)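 Mouse hot-plate at 55.0 °C in a 10-cm glass cylinder. Two control latencies were taken ≥10 min apart (normal 8-12 s), scored by jumping or paw licking. Mice were tested 5 min after sc injection. Response given as %MPE = (test - control)/(maximum - control) × 100.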

[3] = test system: Rattus norvegicus; experiment: Antagonist activity on nicotine discrimination in rat at 3 mg/kg by lever press assay; type: functional; design: scale not given: the % may be the effect or the level left
How it was run: (§3)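 Pretreatment with the test dose sc was followed 10 min later by 0.4 mg/kg (-)-nicotine, then a 15-min test session. Readouts: % nicotine-lever responding and response rate.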

[4] = species: Mus musculus; experiment: Spontaneous activity in mouse; type: functional
How it was run: (§4)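 Mice placed in individual photocell activity cages 5 min after sc injection (0.9% saline vehicle). Photocell beam interruptions were counted over the next 10 min.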

[5] = test system: Mus musculus; experiment: Antinociceptive activity in mouse by tail flick assay at 10 mg/kg; type: functional
How it was run: (§5)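 Mouse tail-flick: tail exposed to a heat lamp and flick latency recorded. A control latency (2-4 s) was taken before treatment and a test latency after drug. Response given as %MPE = (test - control)/(maximum - control) × 100. ED50 with 95% confidence limits from unweighted least-squares linear regression.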

[6] = biological target: Neuronal acetylcholine receptor; alpha4/beta2 (Rattus norvegicus, UniProt P09483+P12390); experiment: Displacement of [3H]epibatidine from alpha-4-beta-2 nACHR in rat cerebral cortex; type: tissue-based
[7] = species: Mus musculus; experiment: Antagonist effect on nicotine-induced antinociceptive activity in mouse by hot plate assay; type: functional
[8] = test system: Rattus norvegicus; experiment: Agonist activity on nicotine discrimination in rat at 3 mg/kg by lever press assay; type: functional
How it was run: (§6)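 Substitution tests were 15-min sessions starting 10 min after sc injection, with either lever reinforced. A rat was tested only if it made ≥80% injection-appropriate responses on the prior training day. Readouts: % nicotine-lever responding and response rate.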

[9] = species: Mus musculus; experiment: Antagonist effect against nicotine-induced antinociceptive activity in mouse by tail flick assay; type: functional
[10] = test system: Mus musculus; experiment: Antinociceptive activity in mouse by tail flick assay at 1 mg/kg; type: functional; how it was run: as §5
[11] = test system: Mus musculus; experiment: Antagonist effect on nicotine-induced antinociceptive activity in mouse by hot plate assay at […]; type: functional; design: scale not given: the % may be the effect or the level left
[12] = test system: Mus musculus; experiment: Antagonist effect on nicotine-induced antinociceptive activity in mouse by tail flick assay at […]; type: functional; design: scale not given: the % may be the effect or the level left
[13] = test system: Mus musculus; experiment: Antinociceptive activity in mouse by hot plate assay at 1 mg/kg, sc after 5 mins; type: functional; details: route subcutaneous; how it was run: as §2
[14] = biological target: T1, Neuronal acetylcholine receptor; alpha4/beta2 (Homo sapiens, UniProt P17787+P43681); experiment: Intrinsic activity at human alpha-4-beta-2 nACHR in SH-EP1 cells relative to ACh; type: functional, cell-based
[15] = test system: Rattus norvegicus; experiment: Agonist activity on nicotine discrimination in rat at 0.56 mg/kg by lever press assay; type: functional; how it was run: as §6
[16] = test system: Rattus norvegicus; experiment: Antagonist activity on nicotine discrimination in rat at 0.3 mg/kg by lever press assay; type: functional; design: scale not given: the % may be the effect or the level left; how it was run: as §3
[17] = test system: Mus musculus; experiment: Antagonist effect on nicotine-induced hypothermia in mouse at […]; type: functional; design: scale not given: the % may be the effect or the level left
[18] = test system: Mus musculus; experiment: Antinociceptive activity in mouse by tail flick assay at 10 ug administered intrathecally; type: functional, organism-based
How it was run: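 Tail-flick latency to a heat lamp in mice after intrathecal injection of 10 µg/mouse.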

[19] = biological target: T1, Neuronal acetylcholine receptor; alpha4/beta2; experiment: Agonist activity at human alpha-4-beta-2 nACHR in SH-EP1 cells by patch-clamp assay at 10 uM; type: functional, cell-based
[20] = biological target: T1, Neuronal acetylcholine receptor; alpha4/beta2; experiment: Activity at human alpha-4-beta-2 nACHR assessed as inhibition of ACh-induced current in SH-EP1 cells at 40 uM; type: functional, cell-based; design: scale not given: the % may be the effect or the level left
[21] = biological target: T2, Neuronal acetylcholine receptor; alpha3/beta4 (Rattus norvegicus) (UniProt P04757+P12392); experiment: Agonist activity at rat alpha3beta4 nACHR in HEK293 cells by patch-clamp assay at 10 uM; type: functional, cell-based
[22] = biological target: Neuronal acetylcholine receptor subunit alpha-7 (Homo sapiens) (UniProt P36544); experiment: Displacement of [125I]iodoMLA from alpha-7 nACHR at 10 uM; details: Rattus norvegicus
[23] = biological target: T2, Neuronal acetylcholine receptor; alpha3/beta4 (Rattus norvegicus); experiment: Antagonist activity at rat alpha-3-beta-4 nACHR in HEK293 cells by patch-clamp assay at 10 uM; type: functional, cell-based; design: scale not given: the % may be the effect or the level left
[24] = biological target: T1, Neuronal acetylcholine receptor; alpha4/beta2; experiment: Antagonist activity at human alpha-4-beta-2 nACHR in SH-EP1 cells by patch-clamp assay at 10 uM; type: functional, cell-based; design: scale not given: the % may be the effect or the level left
[25] = test system: Mus musculus; experiment: Spontaneous activity in mouse at 5 mg/kg; type: functional; how it was run: as §4
[26] = test system: Mus musculus; experiment: Hypothermia in mouse at 5 mg/kg; type: functional, organism-based; design: dose 5 mg/kg; how it was run: as §1
[27] = species: Mus musculus; experiment: Antinociceptive activity in mouse by tail flick assay
[28] = test system: Mus musculus; experiment: Antinociceptive activity in sc dosed mouse by hot plate assay after 5 mins

Chain of Neuronal acetylcholine receptor; alpha4/beta2 (Rattus norvegicus, UniProt P09483+P12390) (P09483 whole entry): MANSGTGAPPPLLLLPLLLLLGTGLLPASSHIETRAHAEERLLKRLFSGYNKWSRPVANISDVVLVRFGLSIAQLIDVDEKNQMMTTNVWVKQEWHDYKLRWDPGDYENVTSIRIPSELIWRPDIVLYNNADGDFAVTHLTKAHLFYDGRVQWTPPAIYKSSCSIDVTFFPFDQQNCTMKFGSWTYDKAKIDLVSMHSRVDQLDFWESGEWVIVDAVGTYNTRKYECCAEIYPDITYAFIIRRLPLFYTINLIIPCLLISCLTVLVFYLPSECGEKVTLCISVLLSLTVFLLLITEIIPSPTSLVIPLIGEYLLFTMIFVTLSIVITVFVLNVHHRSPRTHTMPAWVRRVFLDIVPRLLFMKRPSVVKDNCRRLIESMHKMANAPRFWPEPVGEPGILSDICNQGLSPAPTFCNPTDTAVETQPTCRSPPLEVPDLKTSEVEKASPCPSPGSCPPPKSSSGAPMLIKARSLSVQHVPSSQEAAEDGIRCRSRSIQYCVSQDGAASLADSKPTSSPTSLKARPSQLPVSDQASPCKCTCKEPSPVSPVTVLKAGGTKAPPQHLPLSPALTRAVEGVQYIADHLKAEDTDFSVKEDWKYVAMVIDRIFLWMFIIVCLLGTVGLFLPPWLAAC
Chain of Neuronal acetylcholine receptor; alpha4/beta2 (Rattus norvegicus, UniProt P09483+P12390) (P12390 whole entry): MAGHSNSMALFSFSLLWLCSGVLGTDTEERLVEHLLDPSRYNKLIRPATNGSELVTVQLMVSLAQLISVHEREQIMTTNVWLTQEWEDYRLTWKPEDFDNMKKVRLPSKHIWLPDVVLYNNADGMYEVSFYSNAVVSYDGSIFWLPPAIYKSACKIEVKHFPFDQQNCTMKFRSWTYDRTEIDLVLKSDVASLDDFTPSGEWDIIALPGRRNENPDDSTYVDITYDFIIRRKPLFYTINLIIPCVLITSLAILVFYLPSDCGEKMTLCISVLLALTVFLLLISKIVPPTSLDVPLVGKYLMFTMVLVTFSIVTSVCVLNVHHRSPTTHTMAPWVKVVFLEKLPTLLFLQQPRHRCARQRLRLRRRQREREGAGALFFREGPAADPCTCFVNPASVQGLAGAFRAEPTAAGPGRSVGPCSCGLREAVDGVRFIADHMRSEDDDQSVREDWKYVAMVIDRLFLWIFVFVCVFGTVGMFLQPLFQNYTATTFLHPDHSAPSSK
Chain of Neuronal acetylcholine receptor subunit alpha-7 (Homo sapiens) (P36544 whole entry): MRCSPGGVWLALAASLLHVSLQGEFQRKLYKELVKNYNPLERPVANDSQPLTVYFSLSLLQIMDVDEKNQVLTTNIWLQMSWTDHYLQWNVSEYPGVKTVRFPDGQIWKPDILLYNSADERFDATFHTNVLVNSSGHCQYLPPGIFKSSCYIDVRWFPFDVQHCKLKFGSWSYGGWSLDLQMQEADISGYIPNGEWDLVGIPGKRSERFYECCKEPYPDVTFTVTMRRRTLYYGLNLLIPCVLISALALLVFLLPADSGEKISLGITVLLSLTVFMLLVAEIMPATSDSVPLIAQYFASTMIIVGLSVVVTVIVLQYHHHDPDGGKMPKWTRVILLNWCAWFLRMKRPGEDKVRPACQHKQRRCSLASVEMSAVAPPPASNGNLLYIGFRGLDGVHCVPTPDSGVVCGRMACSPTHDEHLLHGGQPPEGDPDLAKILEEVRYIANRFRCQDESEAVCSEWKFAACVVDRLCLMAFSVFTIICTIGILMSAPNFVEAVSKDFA
T1 sequence (P17787 whole entry): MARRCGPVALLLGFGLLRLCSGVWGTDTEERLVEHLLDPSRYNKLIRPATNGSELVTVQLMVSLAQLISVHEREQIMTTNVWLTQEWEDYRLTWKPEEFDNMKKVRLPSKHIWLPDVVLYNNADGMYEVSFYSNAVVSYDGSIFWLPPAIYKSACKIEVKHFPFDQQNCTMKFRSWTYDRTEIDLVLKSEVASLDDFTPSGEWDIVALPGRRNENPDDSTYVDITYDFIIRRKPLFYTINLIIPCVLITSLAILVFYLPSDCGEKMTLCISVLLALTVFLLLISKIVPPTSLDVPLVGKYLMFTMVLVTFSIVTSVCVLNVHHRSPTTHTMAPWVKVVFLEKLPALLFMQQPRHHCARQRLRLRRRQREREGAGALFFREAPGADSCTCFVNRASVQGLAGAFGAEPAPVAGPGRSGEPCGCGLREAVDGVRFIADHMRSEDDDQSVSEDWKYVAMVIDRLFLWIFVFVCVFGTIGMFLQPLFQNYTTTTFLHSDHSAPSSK
T1 sequence (P43681 whole entry): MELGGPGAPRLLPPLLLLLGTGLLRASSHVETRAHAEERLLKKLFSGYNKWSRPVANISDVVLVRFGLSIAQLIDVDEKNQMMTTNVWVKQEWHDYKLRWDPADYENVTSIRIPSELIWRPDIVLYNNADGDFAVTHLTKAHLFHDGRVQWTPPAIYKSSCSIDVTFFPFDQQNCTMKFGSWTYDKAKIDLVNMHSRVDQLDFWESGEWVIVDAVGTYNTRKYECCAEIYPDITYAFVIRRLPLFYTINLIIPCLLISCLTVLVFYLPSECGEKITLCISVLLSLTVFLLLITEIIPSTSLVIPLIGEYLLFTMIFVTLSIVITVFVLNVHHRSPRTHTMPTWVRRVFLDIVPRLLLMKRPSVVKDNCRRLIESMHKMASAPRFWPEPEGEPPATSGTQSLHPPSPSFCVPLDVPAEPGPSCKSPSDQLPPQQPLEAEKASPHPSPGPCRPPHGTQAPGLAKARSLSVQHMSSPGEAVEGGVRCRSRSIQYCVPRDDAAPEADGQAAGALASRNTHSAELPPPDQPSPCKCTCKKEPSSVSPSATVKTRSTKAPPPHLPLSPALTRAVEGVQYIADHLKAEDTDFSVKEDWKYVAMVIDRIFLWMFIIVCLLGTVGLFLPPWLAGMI

c1cc2c(cn1)C1CCC(CC2)N1 (racemic)
ED50 ([1]; Mus musculus, read-out: ED50): 1.6 mg/kg
Activity [2]: 2%
Activity [3]: 84%
ED50 ([4]; Mus musculus, read-out: ED50): 2.6 mg/kg
Activity [5]: 12%
pKi [6]: 8.21
AD50 [7]: 1000 µg/kg
Activity [8]: 17%
AD50 [9]: 5 µg/kg

c1cc2c(cn1)C1CCC(CC2)N1 (single isomer, unassigned; (+)) [listing 1 of 2 here]
Activity [10]: 8%
ED50 [1]: 2.9 mg/kg
Activity [11]: 5%
Activity [12]: 0%
Activity [13]: 8%
ED50 [4]: 2 mg/kg
pEC50 [14]: 5.26
Activity [15]: 44.5%
Activity [16]: 96%
pKi [6]: 8.89
Activity [17]: 0%

c1cc2c(cn1)C1CCC(CC2)N1 (single isomer, unassigned; (+)) [listing 2 of 2 here]
Activity [18]: inactive
Activity [19]: 28%
Activity [20]: 10%
Activity [21]: 13%
inhibition [22]: < 50%
Activity [23]: 101%
Activity [24]: 117%
Activity [14]: 17%

c1cc2c(cn1)C1CCC(CC2)N1 (single isomer, unassigned; (-)) [listing 1 of 2 here]
Activity [10]: 2%
Activity [13]: 2%
Activity [25]: 10%
pKi [6]: 6.46
AD50 [7]: 0.8 µg/kg
Activity [8]: 23.8%
AD50 [9]: 0.07 µg/kg

c1cc2c(cn1)C1CCC(CC2)N1 (single isomer, unassigned; (-)) [listing 2 of 2 here]
Activity [18]: inactive
Activity [26]: Active
Activity [19]: 0%
Activity [21]: 0.9%
inhibition [22]: 50%
Activity [23]: 93%
Activity [24]: 89%

Clc1ccc([C@@H]2C[C@H]3CC[C@@H]2N3)cn1 [(+)-EPIBATIDINE]
ED50 [27]: 0.0006 mg/kg
ED50 ([1]; Mus musculus, read-out: ED50): 0.004 mg/kg
ED50 ([4]; Mus musculus, read-out: ED50): 0.001 mg/kg
ED50 [28]: 0.004 mg/kg

Clc1ccc([C@H]2C[C@@H]3CC[C@H]2N3)cn1 [(-)-EPIBATIDINE]
ED50 [27]: 0.006 mg/kg
ED50 ([1]; Mus musculus, read-out: ED50): 0.004 mg/kg
ED50 ([4]; Mus musculus, read-out: ED50): 0.001 mg/kg
ED50 [28]: 0.004 mg/kg

CN1CCC[C@H]1c1cccnc1 [NICOTINE]
ED50 [27]: 1.3 mg/kg
ED50 ([1]; Mus musculus, read-out: ED50): 1 mg/kg
ED50 ([4]; Mus musculus, read-out: ED50): 0.5 mg/kg
ED50 [28]: 0.65 mg/kg

CN1CCC[C@@H]1c1cccnc1 [R-NICOTINE]
ED50 [27]: 8 mg/kg
ED50 ([1]; Mus musculus, read-out: ED50): 7.6 mg/kg
ED50 ([4]; Mus musculus, read-out: ED50): 2.9 mg/kg
ED50 [28]: 3.9 mg/kg
